According to ChEMBL document CHEMBL4041505, “Synthesis, SAR and pharmacological characterization of novel anthraquinone cation compounds as potential anticancer agents” (Eur J Med Chem, 2017):

Columns and labels:
A-375 [1] = experiment: Cytotoxicity against human A375 cells measured after 24 hrs by MTT assay; assay type: functional, cell-based; details: A-375, 24 h
Procedure, shortened: (§1)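 Cells were kept in RPMI 1640 with 10% FBS, penicillin and streptomycin at 37°C in 5% CO2. Seeding was given for A375 only, at 1×10^4/well. After 24 h, cells were exposed to compounds for 24 h; compounds were dissolved in DMSO and diluted in medium containing 0.1% DMSO. Cells were washed, given 5 mg/mL MTT for 4 h, and formazan was dissolved in DMSO and read at 492 nm. Three independent experiments were run in triplicate, with IC50 taken from viability curves.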

BGC-823 = experiment: Cytotoxicity against human BGC823 cells measured after 24 hrs by MTT assay; assay type: functional, cell-based; details: BGC-823, 24 h; procedure, shortened: as §1
HepG2 = experiment: Cytotoxicity against human HepG2 cells measured after 24 hrs by MTT assay; assay type: functional, cell-based; details: HepG2, 24 h; procedure, shortened: as §1
[2] = Cytotoxicity against HELF cells measured after 24 hrs by MTT assay; assay type: cell-based; details: Homo sapiens; procedure, shortened: as §1
HeLa [3] = experiment: Induction of apoptosis in human HeLa cells assessed as early apoptotic cells at 1 uM measured after 24 hrs by Annexin V-FITC/propidium iodide staining based flow cytometry (reference value: 0.078 %); assay type: functional
HeLa [4] = experiment: Induction of apoptosis in human HeLa cells assessed as necrotic cells at 1 uM measured after 24 hrs by Annexin V-FITC/propidium iodide staining based flow cytometry relative to control; assay type: functional
A-375 [5] = experiment: Induction of apoptosis in human A375 cells assessed as increase in intracellular ROS production measured after 24 hrs by DCF-DA fluorescence dye based flow cytometry; assay type: functional, cell-based
Procedure, shortened: (§2)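 A375 cells were exposed to treatments for 24 h and washed with PBS. They were loaded with 20 µM DCF-DA in serum-free DMEM at 37°C for 30 min, washed with ice-cold PBS and harvested. Mean DCF fluorescence was measured by flow cytometry as the ROS level; n=3, mean±SD, relative to untreated cells.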

A-375 [6] = experiment: Induction of apoptosis in human A375 cells assessed as chromatin condensation measured after 24 hrs by DAPI staining based fluorescence microscopic analysis; assay type: functional, cell-based
Procedure, shortened: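 A375 cells were treated with 1, 2 or 4 μM for 24 h, washed, and fixed in cold methanol:acetic acid (3:1) for 10 min. They were stained with 1 μg/mL DAPI at 37°C for 5 min and imaged by fluorescence microscopy at 364 nm, 400×, for nuclear morphology.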

A-375 [7] = experiment: Induction of apoptosis in human A375 cells assessed as decrease in mitochondrial membrane potential at 4 uM measured after 30 mins by DiOC6 dye based flow cytometry relative to control; assay type: functional; set-up: scale not given: the % may be the effect or the level left
Procedure, shortened: (§3)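 A375 cells were treated at 0, 1, 2 or 4 μM, then loaded with 50 nM DiOC6 in serum-free DMEM at 37°C for 30 min. Cells were washed twice with ice-cold PBS, harvested and analysed by flow cytometry. ΔΨm is expressed as percent change versus untreated cells, as mean±SD of three determinations.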

HeLa [8] = experiment: Induction of apoptosis in human HeLa cells assessed as live cells at 1 uM measured after 24 hrs by Annexin V-FITC/propidium iodide staining based flow cytometry (reference value: 99.9 %); assay type: functional
A-375 [9] = experiment: Induction of apoptosis in human A375 cells assessed as increase in caspase-3 expression measured after 24 hrs by Western blot analysis; assay type: functional, cell-based
Procedure, shortened: (§4)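 A375 cells were treated for 24 h at 5 or 10 μM. Lysates were clarified at 12,000 g for 5 min at 4°C and protein measured by BCA. Equal protein was run on 10% SDS-PAGE and transferred to PVDF. Primary antibodies (1:1000) were applied overnight at 4°C, then secondary (1:5000) for 2 h at 37°C. Detection was by chemiluminescence with densitometry, GAPDH as internal reference.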

[10] = Drug uptake in nucleus of human A375 cells at 2 uM measured after 24 hrs by Mito-Tracker Green staining based laser confocal microscopic analysis; assay type: ADME
Procedure, shortened: (§5)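 A375 cells were plated at 10^5 cells/mL for 24 h to about 70% confluence. They were exposed to 2 μM at 37°C for 24 h, washed, then stained with 100 nM Mito-Tracker Green (488 nm) for 30 min. After PBS washes, compound fluorescence (568 nm) and the mitochondrial stain were imaged by laser confocal microscopy.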

A-375 [11] = experiment: Induction of apoptosis in human A375 cells assessed as increase in P53 expression measured after 24 hrs by Western blot analysis; assay type: functional, cell-based; procedure, shortened: as §4
HeLa [12] = experiment: Induction of apoptosis in human HeLa cells assessed as late apoptotic cells at 1 uM measured after 24 hrs by Annexin V-FITC/propidium iodide staining based flow cytometry (reference value: 0.058 %); assay type: functional
A-375 [13] = experiment: Induction of apoptosis in human A375 cells assessed as loss of mitochondrial membrane potential measured after 30 mins by DiOC6 dye based flow cytometry; assay type: functional, cell-based; procedure, shortened: as §3
HeLa [14] = experiment: Reduction in mitochondrial membrane potential in mitochondria isolated from human HeLa cells measured after 2 hrs by DiOC6 dye based HSFCM analysis; assay type: functional, cell-based
Procedure, shortened: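 Mitochondria isolated from HeLa cells were treated at 0, 1, 10, 50 or 100 µM for 2 h at 37°C and washed with MT buffer. They were stained with 500 nM DiOC6 for 15 min at 37°C, washed twice and resuspended in MT buffer. Analysis was on a laboratory-built high-sensitivity flow cytometer, recording median and mean green fluorescence against drug concentration.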

A-375 [15] = experiment: Induction of apoptosis in human A375 cells assessed as increase in intracellular ROS production at 2 uM measured after 24 hrs by DCF-DA fluorescence dye based flow cytometry relative to control; assay type: functional; procedure, shortened: as §2
[16] = Drug uptake in mitochondria of human A375 cells at 2 uM measured after 24 hrs by Mito-Tracker Green staining based laser confocal microscopic analysis; assay type: ADME; procedure, shortened: as §5
A-375 [17] = experiment: Induction of apoptosis in human A375 cells assessed as increase in intracellular ROS production at 1 uM measured after 24 hrs by DCF-DA fluorescence dye based flow cytometry relative to control; assay type: functional; procedure, shortened: as §2
A-375 [18] = experiment: Induction of apoptosis in human A375 cells assessed as decrease in mitochondrial membrane potential at 1 uM measured after 30 mins by DiOC6 dye based flow cytometry relative to control; assay type: functional; set-up: scale not given: the % may be the effect or the level left; procedure, shortened: as §3

**Q.** For `CCCCCCCCC[N+](C)(C)Cc1cc(O)c2c(c1)C(=O)c1cc(OC)cc(O)c1C2=O`, which IC50 (A-375 [1]) is on record?
**A.** The IC50 was 9.87 µM.

**Q.** What about the IC50 (BGC-823) of the same molecule?
**A.** Its IC50 is 9.76 µM.

**Q.** What about the IC50 (HepG2) of the same molecule?
**A.** The IC50 was 10.4 µM.

**Q.** What about the IC50 [2] of the same molecule?
**A.** Its IC50 is 21.6 µM.

**Q.** Which IC50 (A-375 [1]) does the source give for `CCCCCCCCC[N+](C)(CCOCCOCCO)Cc1cc(OC)c2c(c1)C(=O)c1cc(OC)cc(OC)c1C2=O` (stereo not given) here?
**A.** Its IC50 is 28.9 µM.

**Q.** What about the IC50 (BGC-823) of the same molecule?
**A.** The IC50 was 32.7 µM.

**Q.** What about the IC50 (HepG2) of the same molecule?
**A.** Its IC50 is 37.7 µM.

**Q.** What about the IC50 [2] of the same molecule?
**A.** The IC50 was 40.4 µM.

**Q.** What does the source list for `CCCCCCCC[N+](CCCCCCCC)(CCCCCCCC)Cc1cc(OC)c2c(c1)C(=O)c1cc(OC)cc(OC)c1C2=O`?
**A.** IC50 (A-375 [1]): 3.46 µM; IC50 (BGC-823): 5 µM; IC50 (HepG2): 5.45 µM; IC50 [2]: 4.5 µM

**Q.** Which IC50 (A-375 [1]) does the source give for `CCCCCCCCCC[N+](C)(CCCCCCCCC)Cc1cc(O)c2c(c1)C(=O)c1cc(OC)cc(O)c1C2=O` (stereo not given) here?
**A.** The IC50 was 2.2 µM.

**Q.** What about the IC50 (BGC-823) of the same molecule?
**A.** Its IC50 is 3.85 µM.

**Q.** And the IC50 (HepG2)?
**A.** Its IC50 is 3.97 µM.

**Q.** What about the IC50 [2] of the same molecule?
**A.** Its IC50 is 9.56 µM.

**Q.** For `CCCCCCCC[N+](C)(CCCCCCCC)Cc1cc(O)c2c(c1)Cc1cc(O)cc(O)c1C2=O`, which IC50 (HepG2) is on record?
**A.** The IC50 was over 100 µM.

**Q.** And the IC50 [2]?
**A.** The IC50 was over 100 µM.

**Q.** Which IC50 (A-375 [1]) does the source give for `COCCOCC[N+](CCOCCOC)(CCOCCOC)Cc1cc(OC)c2c(c1)C(=O)c1cc(OC)cc(OC)c1C2=O` here?
**A.** Its IC50 is over 100 µM.

**Q.** And the IC50 (BGC-823)?
**A.** Its IC50 is over 100 µM.

**Q.** What about the IC50 (HepG2) of the same molecule?
**A.** The IC50 was over 100 µM.

**Q.** And the IC50 [2]?
**A.** The IC50 was over 100 µM.

**Q.** For `CCCCCCCCC[N+](C)(CCCCCCCC)Cc1cc(O)c2c(c1)C(=O)c1cc(OC)cc(O)c1C2=O.[Br-]` (stereo not given), which IC50 (A-375 [1]) is on record?
**A.** The IC50 was 1.39 µM.

**Q.** And the Activity (HeLa [3])?
**A.** The Activity was 0.444%.

**Q.** What about the Activity (HeLa [4]) of the same molecule?
**A.** The Activity was 35%.

**Q.** And the IC50 (BGC-823)?
**A.** Its IC50 is 2.79 µM.

**Q.** What about the Activity (A-375 [5]) of the same molecule?
**A.** Its Activity is “Dose-dependent effect”.

**Q.** What about the Activity (A-375 [6]) of the same molecule?
**A.** The Activity was “Dose-dependent effect”.

**Q.** What about the Activity (A-375 [7]) of the same molecule?
**A.** Its Activity is 38%.

**Q.** What about the Activity (HeLa [8]) of the same molecule?
**A.** Its Activity is 3.73%.

**Q.** What about the Activity (A-375 [9]) of the same molecule?
**A.** Its Activity is “Dose-dependent effect”.

**Q.** And the Drug uptake [10]?
**A.** Its Drug uptake is “Not Active”.

**Q.** And the Activity (A-375 [11])?
**A.** The Activity was “Dose-dependent effect”.

**Q.** And the Activity (HeLa [12])?
**A.** Its Activity is 60.8%.

**Q.** What about the Activity (A-375 [13]) of the same molecule?
**A.** Its Activity is “Dose-dependent effect”.

**Q.** What about the IC50 (HepG2) of the same molecule?
**A.** The IC50 was 4.12 µM.

**Q.** And the Activity (HeLa [14])?
**A.** The Activity was “Dose-dependent effect”.

**Q.** And the “fold change (FC)” value (A-375 [15])?
**A.** Its value is 5.8.

**Q.** And the Drug uptake [16]?
**A.** Its Drug uptake is “Active”.

**Q.** And the “fold change (FC)” value (A-375 [17])?
**A.** The value was 2.7.

**Q.** What about the Activity (A-375 [18]) of the same molecule?
**A.** The Activity was 25%.

**Q.** What about the IC50 [2] of the same molecule?
**A.** The IC50 was 9.65 µM.

**Q.** Which results are given for `Cc1cc(O)c2c(c1)C(=O)c1cc(O)cc(O)c1C2=O` [EMODIN]?
**A.** IC50 (A-375 [1]): 44.9 µM; IC50 (BGC-823): > 50 µM; IC50 (HepG2): > 50 µM; IC50 [2]: 46.3 µM

**Q.** Which IC50 (A-375 [1]) does the source give for `CC(=O)O[C@H]1C(=O)[C@@]2(C)[C@H]([C@H](OC(=O)c3ccccc3)[C@]3(O)C[C@H](OC(=O)[C@H](O)[C@@H](NC(=O)c4ccccc4)c4ccccc4)C(C)=C1C3(C)C)[C@]1(OC(C)=O)CO[C@@H]1C[C@@H]2O` [PACLITAXEL] here?
**A.** The IC50 was 11.3 µM.

**Q.** Which IC50 (HepG2) does the source give for `CCCCCCCC[N+](C)(CCCCCCCC)Cc1ccc2c(c1)C(=O)c1ccccc1C2=O` here?
**A.** Its IC50 is 2.08 µM.

**Q.** And the IC50 [2]?
**A.** The IC50 was 8.46 µM.

**Q.** Which results are given for `CCCCCCCCCC[N+](C)(CCCCCCCCCC)Cc1ccc2c(c1)C(=O)c1ccccc1C2=O`?
**A.** IC50 (HepG2): 1.57 µM; IC50 [2]: 5.84 µM

**Q.** With `CCCCCCCCC[N+](C)(CCCCCCCCC)Cc1cc(O)c2c(c1)C(=O)c1cc(OC)cc(O)c1C2=O` as the molecule, how does the IC50 (A-375 [1]) read?
**A.** The IC50 was 2.63 µM.

**Q.** And the IC50 (BGC-823)?
**A.** Its IC50 is 3.93 µM.

**Q.** What about the IC50 (HepG2) of the same molecule?
**A.** The IC50 was 7.39 µM.

**Q.** And the IC50 [2]?
**A.** The IC50 was 9.83 µM.
